# Measurements reported in PMC2857138 (The Journal of Biological Chemistry, 2010).
# Columns and labels:
# Type in all cases: biochemical
# [1] = molecular target: IP3R2 (Mus musculus, UniProt Q9Z329, G1969A/G1971A/G1974A); experiment: Ca2+ release from stores of permeabilized DT40-ΔATPB cells
# Procedure, shortened: (§1)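 DT40 cells lacking all endogenous IP3R genes were stably transfected with the IP3R construct and selected with G418 (2 mg/ml). Intracellular stores were loaded with Mag-fluo-4, and cells were permeabilized with saponin (10 μg/ml) at 20 °C in cytosol-like medium (free Ca²⁺ 220 nM, pH 7.0). After MgATP (1.5 mM) loading reached steady state, IP3 was added with thapsigargin (1 μM). Release was expressed as a fraction of ionomycin (1 μM) release.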
# [2] = molecular target: IP3R2 (Mus musculus, UniProt Q9Z329); experiment: Ca2+ release from stores of permeabilized DT40 cells
# Chain of IP3R2 (Mus musculus, UniProt Q9Z329) (Q9Z329 whole entry): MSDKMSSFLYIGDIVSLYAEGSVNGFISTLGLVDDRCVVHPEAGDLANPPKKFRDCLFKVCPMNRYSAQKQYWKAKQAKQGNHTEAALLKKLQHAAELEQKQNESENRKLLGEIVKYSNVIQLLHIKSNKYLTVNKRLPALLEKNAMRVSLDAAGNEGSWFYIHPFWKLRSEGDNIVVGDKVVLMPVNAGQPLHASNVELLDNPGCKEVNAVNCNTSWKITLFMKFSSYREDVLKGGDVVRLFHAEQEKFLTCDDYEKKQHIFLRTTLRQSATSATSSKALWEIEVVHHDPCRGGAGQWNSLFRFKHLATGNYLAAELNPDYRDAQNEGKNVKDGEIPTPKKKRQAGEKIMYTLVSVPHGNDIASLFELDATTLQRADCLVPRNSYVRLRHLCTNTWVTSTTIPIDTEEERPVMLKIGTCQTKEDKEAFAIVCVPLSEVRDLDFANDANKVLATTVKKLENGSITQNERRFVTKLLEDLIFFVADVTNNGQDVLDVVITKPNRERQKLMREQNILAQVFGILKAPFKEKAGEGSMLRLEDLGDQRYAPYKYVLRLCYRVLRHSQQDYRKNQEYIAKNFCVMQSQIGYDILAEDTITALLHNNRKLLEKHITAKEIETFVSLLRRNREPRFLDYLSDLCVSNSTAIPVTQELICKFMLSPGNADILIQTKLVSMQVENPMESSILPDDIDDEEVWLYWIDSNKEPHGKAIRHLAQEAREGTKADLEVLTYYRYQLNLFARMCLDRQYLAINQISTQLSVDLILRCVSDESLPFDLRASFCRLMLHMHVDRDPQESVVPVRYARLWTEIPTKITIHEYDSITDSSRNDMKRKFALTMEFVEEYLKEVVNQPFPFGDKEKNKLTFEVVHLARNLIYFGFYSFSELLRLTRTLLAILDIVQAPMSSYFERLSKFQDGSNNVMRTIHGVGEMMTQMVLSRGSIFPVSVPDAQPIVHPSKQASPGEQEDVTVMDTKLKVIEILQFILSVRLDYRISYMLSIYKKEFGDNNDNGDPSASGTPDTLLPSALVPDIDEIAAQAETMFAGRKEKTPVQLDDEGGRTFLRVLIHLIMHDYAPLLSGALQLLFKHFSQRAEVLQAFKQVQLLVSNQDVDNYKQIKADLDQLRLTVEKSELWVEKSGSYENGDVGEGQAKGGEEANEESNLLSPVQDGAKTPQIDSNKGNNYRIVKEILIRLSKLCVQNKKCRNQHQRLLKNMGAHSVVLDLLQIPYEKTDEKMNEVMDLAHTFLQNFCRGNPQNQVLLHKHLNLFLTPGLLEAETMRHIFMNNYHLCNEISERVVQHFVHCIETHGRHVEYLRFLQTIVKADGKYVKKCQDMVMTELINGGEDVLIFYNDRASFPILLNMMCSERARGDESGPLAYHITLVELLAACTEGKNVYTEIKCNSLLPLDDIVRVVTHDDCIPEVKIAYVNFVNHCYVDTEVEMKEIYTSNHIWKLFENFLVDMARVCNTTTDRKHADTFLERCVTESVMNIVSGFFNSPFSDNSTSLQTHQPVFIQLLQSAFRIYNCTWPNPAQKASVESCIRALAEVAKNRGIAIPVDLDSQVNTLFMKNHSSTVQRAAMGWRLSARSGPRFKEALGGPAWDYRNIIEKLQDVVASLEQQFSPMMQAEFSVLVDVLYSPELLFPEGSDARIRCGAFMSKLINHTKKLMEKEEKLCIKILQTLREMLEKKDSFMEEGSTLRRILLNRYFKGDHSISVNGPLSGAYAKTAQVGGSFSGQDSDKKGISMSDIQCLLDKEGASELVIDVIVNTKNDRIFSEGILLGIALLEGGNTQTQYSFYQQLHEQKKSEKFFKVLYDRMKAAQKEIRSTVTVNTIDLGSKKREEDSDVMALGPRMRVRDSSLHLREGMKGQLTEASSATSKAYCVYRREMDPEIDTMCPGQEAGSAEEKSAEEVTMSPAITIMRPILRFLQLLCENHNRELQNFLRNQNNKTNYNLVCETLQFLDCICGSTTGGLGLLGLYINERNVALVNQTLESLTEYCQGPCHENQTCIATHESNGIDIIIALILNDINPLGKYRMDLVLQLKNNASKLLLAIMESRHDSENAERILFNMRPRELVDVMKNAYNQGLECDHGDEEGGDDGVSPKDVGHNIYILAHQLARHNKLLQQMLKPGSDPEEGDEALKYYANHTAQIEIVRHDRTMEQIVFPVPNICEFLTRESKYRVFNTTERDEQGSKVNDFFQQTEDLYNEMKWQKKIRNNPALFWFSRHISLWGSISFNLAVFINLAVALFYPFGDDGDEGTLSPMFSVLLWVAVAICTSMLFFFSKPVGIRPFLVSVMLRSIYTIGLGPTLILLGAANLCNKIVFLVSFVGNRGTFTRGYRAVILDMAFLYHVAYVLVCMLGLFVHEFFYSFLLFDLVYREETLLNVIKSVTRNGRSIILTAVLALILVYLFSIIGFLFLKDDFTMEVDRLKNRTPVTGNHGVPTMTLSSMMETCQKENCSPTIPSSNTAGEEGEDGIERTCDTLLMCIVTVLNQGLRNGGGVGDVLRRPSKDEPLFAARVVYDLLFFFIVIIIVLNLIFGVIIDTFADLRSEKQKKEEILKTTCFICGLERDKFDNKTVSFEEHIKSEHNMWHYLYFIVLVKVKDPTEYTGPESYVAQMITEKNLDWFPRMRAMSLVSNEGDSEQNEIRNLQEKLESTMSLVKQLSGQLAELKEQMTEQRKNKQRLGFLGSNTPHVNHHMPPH
# Procedure, shortened: as §1
# [3] = molecular target: IP3R3 (Rattus norvegicus, UniProt Q63269); experiment: Ca2+ release from stores of permeabilized DT40 cells
smiles,measurement,setting,value
O=P(O)(O)O[C@@H]1[C@H](O)[C@H](O)[C@@H](OP(=O)(O)O)[C@H](OP(=O)(O)O)[C@H]1O [IP3],EC50,[1],246 ± 17 nM
same,EC50,[2],74 ± 10 nM
same,EC50,[3],255 ± 9 nM
